Laboratory results: ChEMBL document CHEMBL3259602, “Thiaflavan scavenges radicals and inhibits DNA oxidation: a story from the ferrocene modification” (Eur J Med Chem, 2014)
The source made the active and inactive calls. The rule behind the calls is not given here.

test system: not listed separately; assay: Antioxidant activity assessed as ABTS radical scavenging activity after 16 hrs by spectrophotometric analysis; type: functional
How it was run: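 Radical cation pre-formed over 16 h, then diluted in ethanol to about 0.70 absorbance at 734 nm. Compound in DMSO (0.1 mL) was added to 1.9 mL of radical solution at 7.5 μM final. Absorbance decay was recorded at 25 °C. The rate constant k was derived from the initial rate (t = 0).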

Compound | K [×10³ /M/s]
Oc1ccc(C2CSc3cc(O)ccc3O2)cc1 (stereo unspecified) | 8.92
COc1ccc2c(c1)SCC(c1ccc(O)cc1)O2 (stereo unspecified) | 0.202
Oc1ccc2c(c1)SCC(c1ccc(O)c(O)c1)O2 (stereo unspecified) | 11.7
Oc1ccc2c(c1)SC=C(c1ccccc1)O2 | 4.89
COc1ccc2c(c1)OC(c1ccc(O)cc1)CS2 (stereo unspecified) | 0.168
Cc1c(C)c2c(c(C)c1O)CCC(C)(C(=O)O)O2 (stereo unspecified) | 29.2
Oc1ccccc1O | 2.58
COc1ccc2c(c1)SC=C(c1ccc(O)cc1)O2 | 8.14
COc1ccc2c(c1)SCC(c1ccc(O)c(O)c1)O2 (stereo unspecified) | 390
Oc1ccc(C2CSc3ccc(O)cc3O2)cc1 (stereo unspecified) | 10.8
Oc1ccc2c(c1)OC(c1ccc(O)c(O)c1)CS2 (stereo unspecified) | 16.7

test system: not listed separately; assay: Antioxidant activity assessed as inhibition of AAPH-induced oxidation of DNA by spectrophotometric analysis; type: functional
How it was run: (§1)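 DNA sodium salt (2.0 mg/mL) with 40 mM AAPH in phosphate buffer (8.1 mM Na2HPO4, 1.9 mM NaH2PO4, 10.0 mM EDTA), with various compound concentrations in DMSO; DMSO-only blank. Samples were heated at 37 °C. TBARS was read at 535 nm. The inhibition period was taken at the crossing of tangents, then plotted against concentration.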

Compound | Activity
Oc1ccc(C2CSc3cc(O)ccc3O2)cc1 (stereo unspecified) | Active
Oc1ccc2c(c1)SCC(c1ccc(O)c(O)c1)O2 (stereo unspecified) | Active
COc1ccc2c(c1)OC(c1ccc(O)cc1)CS2 (stereo unspecified) | Active
COc1ccc2c(c1)SCC(c1ccc(O)c(O)c1)O2 (stereo unspecified) | Active
Oc1ccc2c(c1)OC(c1ccc(O)c(O)c1)CS2 (stereo unspecified) | Active

test system: Radical scavenging activity; assay: Antioxidant activity assessed as DPPH radical scavenging activity by spectrophotometric analysis; type: functional
How it was run: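 DPPH in ethanol (about 1.00 absorbance at 517 nm). Compound in DMSO (0.1 mL) was added to 1.9 mL of radical solution at 37.5 or 75.0 μM final, depending on compound. Absorbance decay was followed at 25 °C. The rate constant k was calculated from the initial reaction rate at t = 0.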

Compound | K [×10³ /M/s]
Oc1ccc(C2CSc3cc(O)ccc3O2)cc1 (stereo unspecified) | 0.043
Oc1ccc2c(c1)SCC(c1ccc(O)c(O)c1)O2 (stereo unspecified) | 1.18
Oc1ccc2c(c1)SC=C(c1ccccc1)O2 | 0.0071
Cc1c(C)c2c(c(C)c1O)CCC(C)(C(=O)O)O2 (stereo unspecified) | 0.353
Oc1ccccc1O | 1.3
COc1ccc2c(c1)SC=C(c1ccc(O)cc1)O2 | 0.031
COc1ccc2c(c1)SCC(c1ccc(O)c(O)c1)O2 (stereo unspecified) | 2.2
Oc1ccc(C2CSc3ccc(O)cc3O2)cc1 (stereo unspecified) | 0.069
Oc1ccc2c(c1)OC(c1ccc(O)c(O)c1)CS2 (stereo unspecified) | 1.61

test system: not listed separately; assay: Antioxidant activity assessed as inhibition of AAPH-induced oxidation of DNA measured as TBARS formation by spectrophotometric analysis; type: functional; how it was run: as §1

Compound | Activity [nM/min]
COc1ccc2c(c1)SCC(c1ccc(O)cc1)O2 (stereo unspecified) | 4.2
Oc1ccc2c(c1)SC=C(c1ccccc1)O2 | 5.2
COc1ccc2c(c1)SC=C(c1ccc(O)cc1)O2 | 5.8
Oc1ccc(C2CSc3ccc(O)cc3O2)cc1 (stereo unspecified) | 4.1

test system: not listed separately; assay: Antioxidant activity assessed as inhibition of AAPH-induced oxidation of DNA at 200 uM by spectrophotometric analysis; type: functional

Compound | Activity
COc1ccc2c(c1)SCC(c1ccc(O)cc1)O2 (stereo unspecified) | Active
Oc1ccc2c(c1)SC=C(c1ccccc1)O2 | Active
COc1ccc2c(c1)SC=C(c1ccc(O)cc1)O2 | Active

test system: not listed separately; assay: Antioxidant activity assessed as inhibition of AAPH-induced oxidation of DNA at 100 uM by spectrophotometric analysis; type: functional
How it was run: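 Oxidation of 2.0 mg/mL DNA by 40 mM AAPH in phosphate/EDTA buffer at 37 °C, with compound at 100 μM (DMSO vehicle; DMSO-only control). TBARS was monitored at 535 nm (ε 1.56 × 10^5 M⁻¹ cm⁻¹), and its formation rate d[TBARS]/dt was expressed in nM min⁻¹.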

Compound | Activity
Oc1ccc(C2CSc3ccc(O)cc3O2)cc1 (stereo unspecified) | Active

test system: not listed separately; assay: Antioxidant activity assessed as galvinoxyl radical scavenging activity by spectrophotometric analysis; type: functional
How it was run: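 Galvinoxyl in ethanol, absorbance about 1.00 at 428 nm. Compound in DMSO (0.1 mL) was added to 1.9 mL of radical solution at 7.5 or 75.0 μM final, depending on compound. Absorbance decay was recorded at 25 °C. The rate constant k was derived from the initial rate at t = 0.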

Compound | K [×10³ /M/s]
Oc1ccc(C2CSc3cc(O)ccc3O2)cc1 (stereo unspecified) | 0.025
Oc1ccc2c(c1)SCC(c1ccc(O)c(O)c1)O2 (stereo unspecified) | 0.52
Cc1c(C)c2c(c(C)c1O)CCC(C)(C(=O)O)O2 (stereo unspecified) | 1.7
Oc1ccccc1O | 1.78
COc1ccc2c(c1)SCC(c1ccc(O)c(O)c1)O2 (stereo unspecified) | 2.54
Oc1ccc(C2CSc3ccc(O)cc3O2)cc1 (stereo unspecified) | 0.034
Oc1ccc2c(c1)OC(c1ccc(O)c(O)c1)CS2 (stereo unspecified) | 0.57

test system: not listed separately; assay: Antioxidant activity assessed as inhibition of AAPH-induced oxidation of DNA at 100 uM by spectrophotometric analysis

Compound | Activity
Oc1ccc(C2CSc3ccc(O)cc3O2)cc1 (stereo unspecified) | Active
